Activity calls are given as the source filed them.
Key:
[1] = test system: HeLa; experiment: Cytotoxicity against human HeLa cells after 48 hrs by SRB assay; assay type: functional, cell-based
How it was run: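 HeLa cells treated over a concentration range for 48 h; survival by sulforhodamine B staining relative to vehicle control; four-parameter nonlinear regression; IC50 and IC85 as concentrations giving 50% or 85% inhibition of cell density; time-zero cell density marks cytotoxicity threshold; mean ± SEM, n = 4 independent experiments in triplicate.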

[2] = test system: CWR22R; experiment: Cytotoxicity against human 22Rv1 cells after 24 to 72 hrs by MTT assay; assay type: functional, cell-based
[3] = test system: PC-3; experiment: Cytotoxicity against human PC3 cells after 24 to 72 hrs by MTT assay; assay type: functional, cell-based
[4] = Cytotoxicity against mouse lymphoma cells by MTT assay; assay type: functional, cell-based; conditions: Lymphoma cell
[5] = test system: LNCaP; experiment: Cytotoxicity against human LNCAP cells after 24 to 72 hrs by MTT assay; assay type: functional, cell-based
[6] = test system: HeLa; experiment: Induction of double stranded DNA breaks in human HeLa cells assessed as gamma-H2Ax phosphorylation at Ser139 residue at IC50 after 24 hrs by Hoechst 33342 staining-based indirect immunofluorescence microscopic method; assay type: cell-based
How it was run: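 HeLa exposed 24 h to IC50 concentration or 0.6% DMSO; fixed in ice-cold MeOH 5 min, blocked 10% bovine calf serum 20 min, anti-γH2A.X (Ser139) 2 h then Alexa Fluor 594 secondary 1 h at room temperature; nuclei counterstained Hoechst 33342; foci scored by fluorescence microscopy; n = 2 experiments in duplicate.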

[7] = test system: HeLa; experiment: Cytotoxicity against human HeLa cells assessed as inhibition of colony formation pretreated for 4 hrs followed by compound washout measured after 10 days by crystal violet staining based assay; assay type: functional, cell-based
How it was run: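 HeLa plated at 150 cells per dish, exposed 4 h to DMSO or IC85 concentration, washed with PBS, regrown in fresh medium 10 days; fixed, stained with 0.5% crystal violet in 10% methanol, colonies counted; n = 3−5 experiments in duplicate; one-way ANOVA.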

[8] = test system: HeLa; experiment: Cell cycle arrest in human HeLa cells at IC85 after 4 to 24 hrs by Krishan's reagent staining-based flow cytometric method; assay type: functional
[9] = test system: HeLa; experiment: Induction of apoptosis in human HeLa cells assessed as upregulation of cleaved PARP protein levels at IC85 after 24 hrs by Western blot analysis; assay type: functional, cell-based
How it was run: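 HeLa treated with IC85 concentration or 0.1% DMSO over a 4, 8, 16, 24 h time course; whole-cell lysates (protease inhibitors, 50 mM NaF, 200 μM Na3VO4, 1 mM PMSF), equal protein on 12% Bis-Tris SDS-PAGE, PVDF blot probed for cleaved PARP with GAPDH loading control (1:1000); two independent experiments.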

[10] = test system: HeLa; experiment: Cell cycle arrest in human HeLa cells assessed as accumulation at G2/M phase at IC85 after 24 hrs by Krishan's reagent staining-based flow cytometric method; assay type: functional
[11] = test system: P388; experiment: Cytotoxicity against mouse P388 cells; assay type: functional, cell-based
[12] = test system: HL-60; experiment: Cytotoxicity against human HL60 cells; assay type: functional, cell-based
[13] = test system: A549; experiment: Cytotoxicity against human A549 cells; assay type: functional, cell-based

SMILES | IC50 [1] [µM] | IC85 [1] [µM] | other results
COc1ccc2cc(NC(=O)C3=NO[C@H]4C=C[C@@H]5O[C@@H]5[C@@]4(O)C3)c(=O)oc2c1OC | > 10 | > 10 | –
CCOC(=O)C1=NO[C@H]2C=C[C@@H]3O[C@@H]3[C@@]2(O)C1 | > 10 | > 10 | –
COc1ccc2cc(N(C)C(=O)C3=NO[C@H]4C=CC=C[C@@]4(O)C3)c(=O)oc2c1OC | > 10 | > 10 | –
COc1ccc([C@H]2SS[C@@]34C[C@]5(O)[C@H](Cl)C=C[C@@H](O)[C@@H]5ON3C(=O)[C@@H]2N(C)C4=O)c(O)c1OC | – | – | IC50 [2]: 0.51 to 5.11 µM; IC50 [3]: 0.51 to 5.11 µM; IC50 [4]: 2 µM; IC50 [5]: 0.51 to 5.11 µM
COc1ccc2cc(NC(=O)C3=NO[C@H]4[C@H](O)C=C[C@@H](Cl)[C@@]4(O)C3)c(=O)oc2c1OC [TRICHODERMAMIDE B] | 3.1 | 18 | Activity [6]: Active; inhibition [7]: Active
CCOC(=O)C1=NO[C@H]2C=CC=C[C@@]2(O)C1 | > 10 | > 10 | –
COc1ccc2cc(NC(=O)C3=NO[C@H]4CC(=O)C=C[C@@]4(O)C3)c(=O)oc2c1OC (relative stereo) | 5.7 | 12 | Activity [6]: inactive; Activity [8]: inactive; inhibition [7]: inactive; Activity [9]: inactive
CCOC(=O)C1=NO[C@H]2[C@@H]3O[C@@H]3C=C[C@@]2(O)C1 | 21 | 51 | Activity [6]: inactive; Activity [8]: inactive; inhibition [7]: inactive; Activity [9]: inactive
CCOC(=O)C1=NO[C@H]2CC(=O)C=C[C@@]2(O)C1 | 12 | 32 | Activity [6]: inactive; Activity [10]: Active; inhibition [7]: Active
COc1ccc2cc(N(C)C(=O)C3=NO[C@H]4C=C[C@@H]5O[C@@H]5[C@@]4(O)C3)c(=O)oc2c1OC | > 10 | > 10 | –
CNc1cc2ccc(OC)c(OC)c2oc1=O | > 10 | > 10 | –
COc1ccc2cc(N)c(=O)oc2c1OC | > 10 | > 10 | –
COc1ccc2cc(NC(=O)C3=NO[C@H]4C=CC=C[C@@]4(O)C3)c(=O)oc2c1OC | > 10 | > 10 | –
COc1ccc2cc(NC(=O)C3=NO[C@H]4CC(=O)[C@@H]5O[C@@H]5[C@@]4(O)C3)c(=O)oc2c1OC | > 10 | > 10 | –
COc1ccc2cc(N(C)C(=O)C3=NO[C@H]4[C@@H]5O[C@@H]5C=C[C@@]4(O)C3)c(=O)oc2c1OC | > 10 | > 10 | –
COc1ccc2cc(N(C)C(=O)C3=NO[C@H]4[C@H](O)C=C[C@@H](O)[C@@]4(O)C3)c(=O)oc2c1OC [TRICHODERMAMIDE C] | > 10 | > 10 | –
COc1ccc2cc(NC(=O)[C@@]34C[C@]5(O)[C@@H](C=C[C@@H](O)[C@@H]5ON3)S4)c(=O)oc2c1OC | – | – | IC50 [11]: > 100 µM; IC50 [12]: 84 µM; IC50 [13]: > 100 µM
COc1ccc2cc(NC(=O)C3=NO[C@H]4[C@H](O)C=C[C@@H](O)[C@@]4(O)C3)c(=O)oc2c1OC [TRICHODERMAMIDE A] | > 10 | > 10 | IC50 [11]: > 100 µM; IC50 [12]: 89 µM; IC50 [13]: > 100 µM
CCOC(=O)C1=NO[C@H]2CC(=O)[C@@H]3O[C@@H]3[C@@]2(O)C1 (relative stereo) | 1.4 | 3.4 | Activity [6]: inactive; Activity [8]: inactive; inhibition [7]: inactive; Activity [9]: inactive

Source: ChEMBL document CHEMBL4033604, “Cytotoxicity and Mechanism of Action of the Marine-Derived Fungal Metabolite Trichodermamide B and Synthetic Analogues” (J Nat Prod, 2017)
